Reference: ChEMBL document CHEMBL2169847, “New tricks for an old natural product: discovery of highly potent evodiamine derivatives as novel antitumor agents by systemic structure-activity relationship analysis and biological evaluations” (J Med Chem, 2012)
The source made the active and inactive calls. The rule behind the calls is not given here.

How the values were obtained:
A549 [1] = test: Cytotoxicity against human A549 cells incubated for 72 hrs by MTT assay; assay type: functional; settings: A549, 72 h
Outline: (§1)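 MTT assay. Cells seeded at 5 × 10³/well and grown 24 h at 37 °C, 5% CO₂. Compounds added at several concentrations in triplicate wells, with 0.1% DMSO control, for 72 h. MTT then added for 4 h, formazan dissolved in DMSO, and absorbance read at 570 nm. GI₅₀ by Logit method; three experiments.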

HCT-116 [2] = test: Cytotoxicity against human HCT116 cells incubated for 72 hrs by MTT assay; assay type: functional; settings: HCT-116, 72 h; outline: as §1
MDA-MB-435 = test: Cytotoxicity against human MDA-MB-435 cells incubated for 72 hrs by MTT assay; assay type: functional; settings: MDA-MB-435, 72 h; outline: as §1
[3] = target: T1, DNA topoisomerase 1 (Homo sapiens) (UniProt P11387); test: Inhibition of Top1 assessed as suppression of supercoiled pBR322 DNA relaxation measuring appearance of short DNA fragments at 100 uM incubated for 15 mins by electrophoresis method
T1 sequence (whole entry): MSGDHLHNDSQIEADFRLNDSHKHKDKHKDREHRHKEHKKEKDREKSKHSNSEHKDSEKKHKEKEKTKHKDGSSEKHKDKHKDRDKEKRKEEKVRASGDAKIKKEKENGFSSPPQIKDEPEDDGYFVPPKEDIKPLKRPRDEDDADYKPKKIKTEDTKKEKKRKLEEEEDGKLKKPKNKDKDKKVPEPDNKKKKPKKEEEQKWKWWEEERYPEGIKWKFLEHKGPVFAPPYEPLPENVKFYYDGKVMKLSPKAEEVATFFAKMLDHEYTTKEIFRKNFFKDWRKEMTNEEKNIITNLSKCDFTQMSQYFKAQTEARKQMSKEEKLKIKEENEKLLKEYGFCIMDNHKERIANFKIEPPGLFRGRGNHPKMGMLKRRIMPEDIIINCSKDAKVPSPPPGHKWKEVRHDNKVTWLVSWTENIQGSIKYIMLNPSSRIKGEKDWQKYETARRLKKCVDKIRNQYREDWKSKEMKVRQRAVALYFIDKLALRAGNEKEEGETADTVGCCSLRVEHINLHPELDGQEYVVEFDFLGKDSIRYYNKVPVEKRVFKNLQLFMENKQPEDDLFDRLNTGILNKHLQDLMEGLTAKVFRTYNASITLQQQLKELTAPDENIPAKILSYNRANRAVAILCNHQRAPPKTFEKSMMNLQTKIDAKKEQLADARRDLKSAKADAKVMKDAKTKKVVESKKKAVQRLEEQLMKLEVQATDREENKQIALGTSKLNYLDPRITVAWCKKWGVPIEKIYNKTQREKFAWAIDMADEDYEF

[4] = target: DNA topoisomerase 2-alpha (Homo sapiens) (UniProt P11388); test: Inhibition of human Top2alpha assessed as suppression of supercoiled pBR322 DNA relaxation at 50 uM incubated for 30 mins by electrophoresis method
ZR-75-30 = test: Cytotoxicity against human ZR75-30 cells incubated for 72 hrs by MTT assay; assay type: functional; settings: ZR-75-30, 72 h; outline: as §1
[5] = Cytotoxicity against human KYSE-150 cells incubated for 72 hrs by MTT assay; assay type: functional; settings: KYSE-150, 72 h; outline: as §1
CNE = test: Cytotoxicity against human CNE cells incubated for 72 hrs by MTT assay; assay type: functional; outline: as §1
U2OS = test: Cytotoxicity against human U2OS cells incubated for 72 hrs by MTT assay; assay type: functional; outline: as §1
SAOS-2 = test: Cytotoxicity against human Saos2 cells incubated for 72 hrs by MTT assay; assay type: functional; settings: SAOS-2, 72 h; outline: as §1
HL-60 = test: Cytotoxicity against human HL60 cells incubated for 72 hrs by MTT assay; assay type: functional; settings: HL-60, 72 h; outline: as §1
PC-3 = test: Cytotoxicity against human PC3 cells incubated for 72 hrs by MTT assay; assay type: functional; settings: PC-3, 72 h; outline: as §1
PANC-1 = test: Cytotoxicity against human PANC1 cells incubated for 72 hrs by MTT assay; assay type: functional; settings: PANC-1, 72 h; outline: as §1
HepG2 = test: Cytotoxicity against human HepG2 cells incubated for 72 hrs by MTT assay; assay type: functional; settings: HepG2, 72 h; outline: as §1
Mus musculus [6] = test: Toxicity in BALB/C nude mouse xenografted with human HCT116 cells assessed as reduction in body weight at 2 mg/kg, ip administered as a single dose on 17th day and measured on 30 to 33 days post implantation; assay type: organism-based, HCT-116; set-up: dose 2 mg/kg, route intraperitoneal; settings: in vivo
Outline: (§2)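 Cells implanted subcutaneously in right axilla of nude mice; dosing began at tumor volume about 100−300 mm³ (day 17). Randomized, six mice per treatment group and eight controls; ip injection. Tumor volume by caliper, TV = 1/2 × a × b², with body weight every 4 days. Mice sacrificed day 30−33 and tumors removed. Mean SEM, Student's t test versus control.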

Nucleic Acid [7] = test: Induction of DNA intercalation in Escherichia coli pBR322 DNA assessed as induction of supercoiled DNA at 100 uM incubated for 15 mins by electrophoresis based Top1 unwinding assay; assay type: nucleic-acid assay
HCT-116 [8] = test: Antitumor activity against human HCT116 cells xenografted in BALB/C nude mouse assessed as tumor growth inhibition at 2 mg/kg, ip administered as a single dose on 17th day and measured on 30 to 33 days post implantation; assay type: functional, organism-based; set-up: dose 2 mg/kg; outline: as §2
Nucleic Acid [9] = test: Binding affinity at calf thymus DNA at 50 uM after 20 mins by UV/vis absorbance titration based assay; assay type: nucleic-acid assay; settings: Bos taurus
Outline: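 ct-DNA in DPBS pH 7.4, concentration set by A260 (13200 M⁻¹/cm per bp). Compounds at 50 μM in DPBS with 1% DMSO, with or without ct-DNA 0−100 μM. After 20 min equilibration at room temperature, absorption spectra recorded over 220−400 nm in a microplate reader. Hypochromic or bathochromic shifts taken as the sign of binding.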

[10] = target: T1, DNA topoisomerase 1 (Homo sapiens); test: Inhibition of Top1 assessed as stabilization of Top1-pUC19 DNA cleavage complex measuring increase of nicked DNA at 100 uM incubated for 15 mins by electrophoresis method
Nucleic Acid [11] = test: Binding affinity at calf thymus DNA minor groove assessed as displacement of Hoechst 33258 dye incubated for 20 mins by microplate reader based assay; assay type: nucleic-acid assay; settings: Bos taurus
[12] = target: DNA topoisomerase 2-alpha (Homo sapiens) (UniProt P11388); test: Inhibition of human Top2alpha assessed as stabilization of Top2-pBr322 DNA cleavage complex measuring linear DNA formation at 100 uM incubated for 20 mins by electrophoresis method
Outline: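 Top2α drug screening kit with 8 units hTop2α and pBR322 plasmid. After reaction, proteinase K (200 μg/mL final) 20 min at 50 °C. Electrophoresis in TAE with 0.5 μg/mL ethidium bromide to resolve nicked, linear, relaxed and supercoiled forms.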

Mus musculus [13] = test: Toxicity in BALB/C nude mouse xenografted with human A549 cells assessed as reduction in body weight at 2 mg/kg, ip administered as a single dose on 17th day and measured on 30 to 33 days post implantation; assay type: organism-based; set-up: dose 2 mg/kg, route intraperitoneal; settings: in vivo; outline: as §2
A549 [14] = test: Antitumor activity against human A549 cells xenografted in BALB/C nude mouse assessed as tumor growth inhibition at 2 mg/kg, ip administered as a single dose on 17th day post implantation and measured on 30 to 33 days post implantation; assay type: functional, organism-based; set-up: dose 2 mg/kg; outline: as §2

Sequence of DNA topoisomerase 2-alpha (Homo sapiens) (P11388 whole entry): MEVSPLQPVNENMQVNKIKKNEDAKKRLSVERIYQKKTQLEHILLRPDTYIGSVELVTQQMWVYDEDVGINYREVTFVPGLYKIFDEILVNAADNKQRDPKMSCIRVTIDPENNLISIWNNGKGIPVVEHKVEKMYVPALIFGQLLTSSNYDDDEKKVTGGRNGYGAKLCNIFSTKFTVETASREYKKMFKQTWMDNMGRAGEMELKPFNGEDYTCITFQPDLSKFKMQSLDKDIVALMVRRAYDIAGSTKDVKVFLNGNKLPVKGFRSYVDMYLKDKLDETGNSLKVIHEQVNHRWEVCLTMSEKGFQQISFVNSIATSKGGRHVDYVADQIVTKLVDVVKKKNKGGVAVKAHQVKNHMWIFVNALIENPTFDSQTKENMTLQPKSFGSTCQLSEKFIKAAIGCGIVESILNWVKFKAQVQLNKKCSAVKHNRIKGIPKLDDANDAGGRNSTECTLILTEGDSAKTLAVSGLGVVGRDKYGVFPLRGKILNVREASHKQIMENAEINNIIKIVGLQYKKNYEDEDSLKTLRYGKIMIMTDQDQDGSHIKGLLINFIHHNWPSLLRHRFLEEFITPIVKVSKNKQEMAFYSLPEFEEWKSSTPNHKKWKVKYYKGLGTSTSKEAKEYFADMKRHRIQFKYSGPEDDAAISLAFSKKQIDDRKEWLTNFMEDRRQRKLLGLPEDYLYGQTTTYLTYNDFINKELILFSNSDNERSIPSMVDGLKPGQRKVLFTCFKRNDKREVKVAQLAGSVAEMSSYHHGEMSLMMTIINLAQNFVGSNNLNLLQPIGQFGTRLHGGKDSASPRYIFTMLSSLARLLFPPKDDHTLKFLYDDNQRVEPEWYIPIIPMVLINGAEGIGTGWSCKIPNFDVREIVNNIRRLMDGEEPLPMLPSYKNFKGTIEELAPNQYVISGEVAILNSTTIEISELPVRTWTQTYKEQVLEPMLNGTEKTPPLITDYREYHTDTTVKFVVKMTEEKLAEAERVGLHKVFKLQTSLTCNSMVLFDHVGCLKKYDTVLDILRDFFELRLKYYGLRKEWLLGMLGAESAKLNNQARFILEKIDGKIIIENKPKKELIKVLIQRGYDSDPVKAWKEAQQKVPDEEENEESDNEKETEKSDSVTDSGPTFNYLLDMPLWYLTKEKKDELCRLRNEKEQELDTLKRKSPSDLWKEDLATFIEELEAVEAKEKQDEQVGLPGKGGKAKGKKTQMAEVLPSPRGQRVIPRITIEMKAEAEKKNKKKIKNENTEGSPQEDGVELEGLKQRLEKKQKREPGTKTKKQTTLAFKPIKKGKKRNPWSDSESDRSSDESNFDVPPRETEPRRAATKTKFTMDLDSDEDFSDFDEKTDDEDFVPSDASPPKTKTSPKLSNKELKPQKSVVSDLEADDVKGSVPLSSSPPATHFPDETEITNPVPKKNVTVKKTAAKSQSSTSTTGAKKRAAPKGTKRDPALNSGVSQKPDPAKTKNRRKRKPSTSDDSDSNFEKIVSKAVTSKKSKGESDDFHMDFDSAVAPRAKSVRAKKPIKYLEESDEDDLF

| SMILES | inhibition [3] | inhibition [4] | inhibition [12] | GI50 (A549 [1]) [nM] | GI50 (HCT-116 [2]) [nM] | GI50 (MDA-MB-435) [nM] | other results |
| --- | --- | --- | --- | --- | --- | --- | --- |
| CN1c2cccc(O)c2C(=O)N2CCc3c([nH]c4ccccc34)C21 (stereo unspecified) | Active | Active | – | 62400 | 2140 | 240 | – |
| CN1c2ccc(F)cc2C(=O)N2CCc3c([nH]c4ccc(O)cc34)[C@H]21 | – | – | – | 3.7 | 3.6 | – | GI50 (ZR-75-30): 3 nM; GI50 [5]: 3 nM; GI50 (CNE): 8110 nM |
| CC[C@@]1(O)C(=O)OCc2c1cc1n(c2=O)Cc2cc3ccccc3nc2-1 [CAMPTOTHECIN] | – | – | – | 170 | 83 | 33 | GI50 (U2OS): > 287000 nM; GI50 (SAOS-2): > 287000 nM; GI50 (HL-60): < 3 nM; GI50 (PC-3): > 287000 nM; GI50 (PANC-1): 6290 nM; GI50 (HepG2): 220 nM |
| CN1c2ccc(O)cc2C(=O)N2CCc3c([nH]c4ccc(O)cc34)C21 (stereo unspecified) | Active | Active | inactive | 750 | 7 | 3 | Activity (Mus musculus [6]): Toxic; Activity (Nucleic Acid [7]): inactive; TGI (HCT-116 [8]): Active; Activity (Nucleic Acid [9]): inactive; inhibition [10]: Active; Activity (Nucleic Acid [11]): inactive |
| CN1c2ccc(O)cc2C(=O)N2CCc3c([nH]c4ccccc34)C21 (stereo unspecified) | Active | inactive | – | > 200000 | 13 | < 3 | – |

Now from value to compound, other results behind:

| inhibition [3] | inhibition [4] | inhibition [12] | SMILES | GI50 (A549 [1]) [nM] | GI50 (HCT-116 [2]) [nM] | GI50 (MDA-MB-435) [nM] | other results |
| --- | --- | --- | --- | --- | --- | --- | --- |
| – | Active | – | COc1ccc2[nH]c3c(c2c1)CCN1C(=O)c2cc(N)ccc2N(C)C31 (stereo unspecified) | 62000 | 6600 | 12000 | – |
| Active | Active | – | CN1c2ccc(F)cc2C(=O)N2CCc3c([nH]c4ccc(O)cc34)C21 (stereo unspecified) | < 3 | < 3 | < 3 | Activity (Mus musculus [6]): Non-toxic; Activity (Mus musculus [13]): Non-toxic; GI50 (U2OS): > 296000 nM; TGI (HCT-116 [8]): Active; GI50 (SAOS-2): > 296000 nM; GI50 (HL-60): < 3 nM; GI50 (PC-3): 92300 nM; TGI (A549 [14]): inactive; GI50 (PANC-1): < 3 nM; GI50 (HepG2): 23800 nM |
| – | Active | Active | COc1cc([C@@H]2c3cc4c(cc3[C@@H](O[C@@H]3O[C@@H]5CO[C@@H](C)O[C@H]5[C@H](O)[C@H]3O)[C@H]3COC(=O)[C@H]23)OCO4)cc(OC)c1O | – | – | – | – |
| Active | – | inactive | CN1c2cccc(O)c2C(=O)N2CCc3c([nH]c4ccc(O)cc34)C21 (stereo unspecified) | 230 | 9 | 13 | Activity (Nucleic Acid [7]): inactive; Activity (Nucleic Acid [9]): inactive; inhibition [10]: Active; Activity (Nucleic Acid [11]): inactive |
